The source made the active and inactive calls. No cut-off for these calls is given here.

For one experiment, the system named is RAW-Blue. As to the kind of experiment: Activation of NF-kappaB transcriptional activity in mouse RAW-Blue cells expressing NOD2 and TLR7 at 1 uM incubated for 18 hrs by quanti-blue/SEAP-based spectrophotometry analysis. Type of experiment: cell-based. Conditions: filed as activator. Put shortly: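 RAW-Blue cells pretreated 1 h with NOD2 antagonist SG84 (5 μM), TLR7 antagonist M5049 (1 μM), both, or neither, then given compound or 0.1% DMSO vehicle; 18 h at 37 °C, 5% CO2 in growth medium without Normocin/Zeocin. Supernatant mixed with QUANTI-Blue for 2 h at 37 °C, SEAP read at 630 nm. Activity relative to vehicle; three independent experiments, mean ± SEM.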

Experiment [1] concerns PBMC. As to the kind of experiment: Immunostimulatory activity in human PBMC cells assessed as increase in IL-1beta production at 1 uM incubated for 18 hrs by flow cytometry analysis. Type of experiment: functional, cell-based. The method, boiled down:
(§1)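 PBMCs at 1 × 10^6 cells/mL treated with compound (1 μM), LPS (1 μg/mL) or 0.1% DMSO vehicle; cell-free supernatants collected after 18 h at 37 °C, 5% CO2. Cytokines quantified by human inflammatory cytokine bead array on flow cytometry with recombinant standard curves. Four independent experiments, mean ± SEM.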
For orientation: In flow cytometry, cells or beads pass a laser one at a time.

The test system of experiment [2] is PBMC. As to the kind of experiment: Immunostimulatory activity in human PBMC cells assessed as increase in IL-6 production at 1 uM incubated for 18 hrs by flow cytometry analysis. Type of experiment: functional, cell-based. Put shortly:
as §1

For experiment [3], the system named is PBMC. As to the kind of experiment: Immunostimulatory activity in human PBMC cells assessed as increase in IL-10 production at 1 uM incubated for 18 hrs by flow cytometry analysis. Type of experiment: functional, cell-based. The method, boiled down: as §1
For experiment [4], the system named is PBMC. As to the kind of experiment: Immunostimulatory activity in human PBMC cells assessed as increase in TNF production at 1 uM incubated for 18 hrs by flow cytometry analysis. Type of experiment: functional, cell-based. Put shortly:
as §1

The subject of another experiment is K562. As to the kind of experiment: Cytotoxicity against human K562 cells cocultured with human PBMC cells assessed as inhibition of cell proliferation at 0.01 to 1 uM incubated with PBMC cells for 18 hrs followed by co-incubation with K562 cells for 4 hrs by SYTOX blue staining based flow cytometric analysis. Type of experiment: functional. Conditions: dose 0.01-1 µM. The method, boiled down: (§2)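 Human PBMCs (Ficoll-isolated, healthy donors) pretreated 18 h in duplicate with compound (1 nM–1 μM) or 0.1% DMSO. CFSE-labelled K562 or MEC1 target cells then added, effector:target 40:1, 4 h at 37 °C. Sytox blue staining, flow cytometry; CFSE+Sytox+ cells counted as dead. Expressed relative to vehicle; three independent experiments, mean ± SEM.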

The next experiment has as its system MEC1. In words: Cytotoxicity against human MEC1 cells cocultured with human PBMC cells assessed as inhibition of cell proliferation at 0.01 to 1 uM incubated with PBMC cells for 18 hrs followed by co-incubation with MEC-1 cells for 4 hrs by SYTOX blue staining based flow cytometric analysis. Type of experiment: functional. Conditions: dose 0.01-1 µM. Put shortly: as §2

A short description of experiment [5]: Induction of activation of human CD56+ CD3- NK cells co-cultured with human PBMC cells assessed as increase in CD69 expression at 1 uM incubated for 24 hrs by flow cytometry analysis (reference value: 2.7%). Type of experiment: functional, Natural killer cell.
Experiment [6] has as its system CD4+ve Th. In words: Induction of mouse ovalbumin specific CD4+ T cell activation assessed as increase in IL-6 expression at 1 uM preincubated for 18 hrs with mouse BDMC cells in presence of ovalbumin followed by washout and further coincubated with CD4+ T cells and measured after 72 hrs. Type of experiment: functional, cell-based. Put shortly:
(§3)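 Supernatants taken after the 72 h coculture of washed BMDCs (18 h pretreatment with 1 μM compound, LPS 1 μg/mL or vehicle, plus OVA 50 μg/mL) with OT-II CD4+ or OT-I CD8+ T cells. Cytokines measured by mouse Th1/Th2/Th17 cytometric bead array. Duplicates of two independent experiments, mean ± SEM.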

The subject of experiment [7] is CD4+ve Th. In words: Induction of mouse ovalbumin specific CD4+ T cell activation assessed as increase in IL-17A expression at 1 uM preincubated for 18 hrs with mouse BDMC cells in presence of ovalbumin followed by washout and further coincubated with CD4+ T cells and measured after 72 hrs. Type of experiment: functional, cell-based. The method, boiled down: as §3

In experiment [8] the test system is CD4+ve Th. As to the kind of experiment: Induction of mouse ovalbumin specific CD4+ T cell activation assessed as increase in TNF expression at 1 uM preincubated for 18 hrs with mouse BDMC cells in presence of ovalbumin followed by washout and further coincubated with CD4+ T cells and measured after 72 hrs. Type of experiment: functional, cell-based. Put shortly:
as §3

For experiment [9], the system named is CD4+ve Th. As to the kind of experiment: Induction of mouse ovalbumin specific CD4+ T cell activation assessed as increase in IFN-gamma expression at 1 uM preincubated for 18 hrs with mouse BDMC cells in presence of ovalbumin followed by washout and further coincubated with CD4+ T cells and measured after 72 hrs. Type of experiment: functional, cell-based. Put shortly: as §3

Experiment [10] relates to CD8-positive T cell. In words: Induction of mouse ovalbumin specific CD8-positive T cell activation assessed as increase in IL-17A expression at 1 uM preincubated for 18 hrs with mouse BDMC cells in presence of ovalbumin followed by washout and further coincubated with CD4+ T cells and measured after 72 hrs. Type of experiment: functional, cell-based. The method, boiled down:
as §3

Experiment [11] relates to CD8-positive T cell. As to the kind of experiment: Induction of mouse ovalbumin specific CD8-positive T cell activation assessed as increase in TNF expression at 1 uM preincubated for 18 hrs with mouse BDMC cells in presence of ovalbumin followed by washout and further coincubated with CD4+ T cells and measured after 72 hrs. Type of experiment: functional, cell-based. Put shortly:
as §3

Experiment [12] relates to CD8-positive T cell. As to the kind of experiment: Induction of mouse ovalbumin specific CD8-positive T cell activation assessed as increase in IFN-gamma expression at 1 uM preincubated for 18 hrs with mouse BDMC cells in presence of ovalbumin followed by washout and further coincubated […] and measured after 72 hrs. Type of experiment: functional, cell-based. Put shortly:
as §3

Experiment [13] deals with Mus musculus. In words: Immuno-adjuvant activity in NIH/OlaHsd mouse assessed as increase in ovalbumin specific Th2 associated IgG1 production in sera at 50 ug, sc administered on day 0 and as booster dose on day 21 and 28 measured 7 days post last dose by ELISA. Type of experiment: functional, organism-based. Conditions: dose 50.0 µg, time 35.0 day.
For experiment [14], the system named is Mus musculus. In words: Immuno-adjuvant activity in NIH/OlaHsd mouse assessed as increase in ovalbumin specific Th1 associated IgG2a production in sera at 50 ug, sc administered on day 0 and as booster dose on day 21 and 28 measured 7 days post last dose by ELISA. Conditions: dose 50.0 µg, time 35.0 day. Type of experiment: functional, organism-based. For orientation: ELISA stands for enzyme-linked immunosorbent assay.

Experiment [15] relates to PBMC. As to the kind of experiment: Upregulation of IFN-gamma gene transcription in human PBMC cells at 1 uM incubated for 18 hrs by KEGG analysis. Type of experiment: functional, cell-based. Put shortly: (§4)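 PBMCs from three donors (2 × 10^6 cells/mL) exposed to 1 μM compound or 0.1% DMSO for 18 h at 37 °C. mRNA isolated, amplified, sequenced. DESeq2 differential expression, FDR <0.05 and fold change >2 or <0.5 versus vehicle; gene lists used for Metascape/KEGG enrichment.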

In experiment [16] the test system is PBMC. As to the kind of experiment: Upregulation of IL12A gene transcription in human PBMC cells at 1 uM incubated for 18 hrs by KEGG analysis. Type of experiment: functional, cell-based. The method, boiled down: as §4
The test system of experiment [17] is PBMC. In words: Upregulation of Tbx21 gene transcription in human PBMC cells at 1 uM incubated for 18 hrs by KEGG analysis. Type of experiment: functional, cell-based. Put shortly: as §4
For experiment [18], the system named is PBMC. As to the kind of experiment: Upregulation of CXCL9 gene transcription in human PBMC cells at 1 uM incubated for 18 hrs by KEGG analysis. Type of experiment: functional, cell-based. Put shortly:
as §4

Experiment [19] concerns PBMC. In words: Upregulation of IL-17A gene transcription in human PBMC cells at 1 uM incubated for 18 hrs by KEGG analysis. Type of experiment: functional, cell-based. The method, boiled down:
as §4

Experiment [20] has as its system PBMC. In words: Upregulation of IL-17F gene transcription in human PBMC cells at 1 uM incubated for 18 hrs by KEGG analysis. Type of experiment: functional, cell-based. Put shortly:
as §4

The subject of experiment [21] is PBMC. As to the kind of experiment: Upregulation of IL-22 gene transcription in human PBMC cells at 1 uM incubated for 18 hrs by KEGG analysis. Type of experiment: functional, cell-based. The method, boiled down: as §4

`CCCCOc1nc(N)c2nc(O)n(Cc3ccc(C(=O)NCCOCCNC(=O)CC[C@@H](NC(=O)[C@@H](NC(=O)CNC(=O)/C=C/c4ccc(O)c(OC)c4)C(C)C)C(=O)OCC)cc3)c2n1`: the result in the experiment with RAW-Blue, in the experiment on PBMC [1], with PBMC [2], in the experiment with PBMC [3], in the experiment on PBMC [4] and with K562 was Active. Also, the result in the experiment on MEC1, in the experiment on CD4+ve Th [6], in the experiment with CD4+ve Th [7], in the experiment with CD4+ve Th [8], with CD4+ve Th [9] and in the experiment with CD8-positive T cell [10] was Active. Further, the result in the experiment with CD8-positive T cell [11], with CD8-positive T cell [12], in the experiment with Mus musculus [13], in the experiment with Mus musculus [14], in the experiment with PBMC [15] and in the experiment with PBMC [16] was Active. The result in the experiment on PBMC [17], in the experiment on PBMC [18], with PBMC [19], in the experiment on PBMC [20] and with PBMC [21] was Active. Moreover, in experiment [5], the Activity is 93%.

Values taken from ChEMBL document CHEMBL5096231, “Covalently Conjugated NOD2/TLR7 Agonists Are Potent and Versatile Immune Potentiators” (J Med Chem, 2022).
